Changes are numbered by the printed parent chain.
Tests used:
Test in all cases: spectral perturbation titration
Format in all cases: binding
[1] = molecular target: T1, nitrate reductase (NarB) (Synechococcus elongatus, UniProt P39458, K144Q)
T1 sequence (P39458 15-729 K144Q): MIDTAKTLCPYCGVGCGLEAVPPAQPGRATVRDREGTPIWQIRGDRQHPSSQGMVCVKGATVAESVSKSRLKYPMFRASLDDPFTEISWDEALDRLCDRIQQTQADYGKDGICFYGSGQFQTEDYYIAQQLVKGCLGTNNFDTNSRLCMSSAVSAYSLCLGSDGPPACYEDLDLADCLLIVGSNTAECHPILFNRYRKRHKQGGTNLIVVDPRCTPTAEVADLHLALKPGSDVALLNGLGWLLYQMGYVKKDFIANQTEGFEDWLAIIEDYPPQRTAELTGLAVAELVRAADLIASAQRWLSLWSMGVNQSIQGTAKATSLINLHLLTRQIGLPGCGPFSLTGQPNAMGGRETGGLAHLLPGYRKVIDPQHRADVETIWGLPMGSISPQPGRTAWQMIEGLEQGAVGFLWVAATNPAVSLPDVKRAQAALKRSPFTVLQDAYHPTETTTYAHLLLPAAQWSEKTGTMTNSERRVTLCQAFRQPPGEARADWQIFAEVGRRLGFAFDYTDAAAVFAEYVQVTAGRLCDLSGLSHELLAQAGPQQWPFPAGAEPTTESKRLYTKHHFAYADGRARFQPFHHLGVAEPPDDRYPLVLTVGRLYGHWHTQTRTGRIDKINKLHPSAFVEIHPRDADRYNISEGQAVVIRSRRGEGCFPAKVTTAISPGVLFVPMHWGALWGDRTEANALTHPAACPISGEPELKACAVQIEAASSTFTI
Method in brief: (§1)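 Single-residue NarB variants were made by site-directed mutagenesis and expressed and purified as for wild type (His6, Co affinity, DEAE, gel filtration). Complex formation with ferredoxin or nitrate was followed by difference absorbance at variant-specific wavelength pairs chosen for signal:noise. The change at saturating nitrate was taken as 100% complex. Kd came from fitting perturbation magnitude against ligand concentration to a single binding isotherm.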

[2] = molecular target: T2, nitrate reductase (NarB) (Synechococcus elongatus, UniProt P39458, R84Q)
T2 sequence (P39458 15-729 R84Q): T1 sequence (P39458 15-729 K144Q) with R70Q, Q130K
Method in brief: as §1

[3] = molecular target: T3, nitrate reductase (NarB) (Synechococcus elongatus, UniProt P39458, R160Q)
T3 sequence (P39458 15-729 R160Q): T1 sequence (P39458 15-729 K144Q) with Q130K, R146Q
Method in brief: as §1

O=[N+]([O-])O [nitrate]
Kd [1]: 19 ± 6.8 µM | Kd [2]: 5.5 ± 2.2 µM | Kd [3]: 1.5 ± 0.4 µM
